# Tn7 DDE FP: inhibitors of Tn7 peptide binding to fibrin DD(E), primary screen, biochemical, fluorescence polarization, human fibrin, Tn7 probe. FP displacement of FITC-Tn7 peptide from fibrin DD(E); 0% = median of compound wells per plate. 370,000 compounds, 0.13% hits. inhibition, % at 8.3 µM. Fibrinogen beta chain (Homo sapiens), P02675;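 active = inhibition above the mean of compounds falling within the control limits plus 3 SD of them, cut at about 14% in these data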;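 also: 0% = plate median of compound wells and 100% = 10 µM Aha-Tn7 peptide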
#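 Test system – human fibrin DD(E) · Times – 10 min preincubation, 3 h with tracer, room temperature · Detection – fluorescence polarization of the labelled Tn7 tracer · Measure – percent inhibition normalized to high-control wells · Benchmarks – high control wells with 10 µM unlabelled Aha-Tn7 peptide (full inhibition) · Repeats – singlicate testing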
# ABCB1 inh: ABCB1 efflux pump inhibitors, primary screen, cell-based, multiplex, flow cytometry, ABCG2 counter-screen. CCRF-Adr cells, JC-1 efflux. inhibition, % at 6.6 µM. 190,000 compounds, 0.067% hits. AID 1326, 2008; in the data active = inhibition above about 40%;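 also: 0% = vehicle and 100% = reference inhibitor; higher value means more JC-1 retained so stronger ABCB1 efflux block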
# Insulin prom up: insulin promoter activators in MIN6 cells, imaging, high-content screening, mouse beta cells; MIN6 insulin promoter-GFP reporter; active compounds read high; z-score at 5 µM; 190,000 compounds, 0.3% hits; AID 1625, 2009;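 active = z-score above 3 at 5 µM with at least 500 cells counted in the well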
# ABCG2 inh: ABCG2 efflux pump inhibitors, primary screen, multiplex with ABCB1, IgMXP3 cells, flow cytometry. 190,000 compounds, 0.1% hits. JC-1 efflux. Broad substrate specificity ATP-binding cassette transporter ABCG2 (Homo sapiens), Q9UNQ0. inhibition, % at 6.6 µM;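 active = inhibition above 80%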;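 also: 0% = DMSO and 100% = nicardipine control wells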
# Target sequence (Q9UNQ0 whole entry, looked up): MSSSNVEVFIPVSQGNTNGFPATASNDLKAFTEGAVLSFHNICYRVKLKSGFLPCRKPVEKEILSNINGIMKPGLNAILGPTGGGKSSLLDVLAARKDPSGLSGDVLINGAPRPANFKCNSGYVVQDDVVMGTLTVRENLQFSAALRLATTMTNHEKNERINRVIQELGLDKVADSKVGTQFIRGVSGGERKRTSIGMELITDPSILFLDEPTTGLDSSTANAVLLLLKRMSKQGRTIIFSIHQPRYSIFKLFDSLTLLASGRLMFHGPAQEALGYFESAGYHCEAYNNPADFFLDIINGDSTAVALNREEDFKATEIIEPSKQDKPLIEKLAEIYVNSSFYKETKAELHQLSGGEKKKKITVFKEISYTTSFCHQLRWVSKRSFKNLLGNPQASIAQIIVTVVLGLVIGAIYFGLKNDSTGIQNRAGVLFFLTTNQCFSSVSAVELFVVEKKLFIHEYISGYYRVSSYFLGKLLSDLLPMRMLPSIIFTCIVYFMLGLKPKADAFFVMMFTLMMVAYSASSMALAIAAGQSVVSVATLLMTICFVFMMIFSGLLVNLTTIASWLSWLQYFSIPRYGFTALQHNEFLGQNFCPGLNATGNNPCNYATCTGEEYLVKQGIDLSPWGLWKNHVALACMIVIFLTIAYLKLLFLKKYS
#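 material = IgMXP3 (ABCG2) plus far-red-tagged CCRF-Adr (ABCB1) cells | amount = 3 million cells/mL, equal mix of both lines | also added = JC-1 transporter substrate | dosing = one concentration, 6.6 µM final | schedule = 10 min at 25 °C | measured by = flow cytometric JC-1 green MFI at 530 nm | read-out basis = percent efflux inhibition, scaled nicardipine 100% to DMSO 0%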
# Tn6 DDE FP: inhibitors of Tn6 peptide binding to fibrin DD(E), primary screen, biochemical, fluorescence polarization, human fibrin, Tn6 probe. Fibrinogen beta chain (Homo sapiens), P02675. Fibrin DD(E) TRITC-Tn6 fluorescence polarization displacement. inhibition, % at 8.3 µM. 370,000 compounds, 0.21% hits;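 active = inhibition above a per-campaign cutoff: mean of compounds within control limits plus 3 SD, cut at about 15% in these data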;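 also: 0% = median of all compound wells on the plate and 100% = blocking peptide control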
# GRK2 inh: compounds blocking aptamer binding on GRK2 – biochemical, human GRK2, bead flow cytometry, HTS, primary screen; inhibition of aptamer binding, % at 10 µM; FAM-aptamer displacement from GRK2; Beta-adrenergic receptor kinase 1 (Homo sapiens), P25098; 330,000 compounds, 0.59% hits;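 active = inhibition of aptamer binding above 40%, roughly 3 SD of noise, on plates passing a quality check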;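 also: median bead fluorescence of bound FAM aptamer so fluorescent compounds give negative values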
# GRK2 inh confirm: GRK2 aptamer-displacing inhibitors, retest, confirmation, biochemical, cherry pick 1, bead flow cytometry; shares compounds with GRK2 inh; bead-bound GRK2, FAM-aptamer displacement; aptamer displacement, % at 10 µM; 2,000 compounds, 4% hits;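 active = aptamer displacement above 40%, near three times the noise of non-fluorescent compounds, on plates passing quality checks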;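 also: negative values mostly reflect intrinsic compound fluorescence rather than true enhancement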
# Aptamer quench: counter-screen for GRK2 aptamer inhibitors: fluorescent aptamer quenchers. shares compounds with GRK2 inh. Fluorescent RNA aptamer beads, quenching, flow cytometry; active compounds read high. fluorescence change (kMESF span), kMESF (no concentration beside the values). 110 tested, under 10 active;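 active = compounds whose bead fluorescence drops by more than 37 kMESF across the dose range, marking them as dye quenchers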
# FAM quench CP1: counter-screen for GRK2 aptamer inhibitors: fluorescent aptamer quenchers | shares compounds with GRK2 inh | Carboxyfluorescein RNA aptamer on beads, flow cytometry quenching; active compounds read low | fluorescence response (% of DMSO), % at 10 µM | 2,000 tested, under 10 active;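 active = compounds that quench the bead-bound fluorescent RNA probe, cutting fluorescence to under half of the solvent control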;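 also: counterscreen run without GRK2 so only probe quenching by compound is measured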
# GRK2 confirm 2: GRK2 aptamer-displacing inhibitors, hit retest, confirmation, biochemical, cherry pick 2, bead flow cytometry. shares compounds with GRK2 inh. bead-bound GRK2, FAM-aptamer displacement. inhibition of aptamer binding, % at 10 µM. 360 tested, under 10 active. AID 504782, 2011;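 active = inhibition of aptamer binding above 40%, about triple the noise seen with nonglowing compounds, on plates passing quality control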;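 also: negative values mostly come from compounds that fluoresce themselves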
# Aptamer quench 2: fluorescence quenching of FAM-labeled RNA aptamer, dose response, artefact control for GRK2 aptamer inhibitor project, biochemical, flow cytometry, cherry pick 2. 25 tested, under 10 active. change in fluorescence (kMESF span), kMESF (no concentration beside the values). AID 504819, 2011. shares compounds with GRK2 inh. Streptavidin beads;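 active = compounds quenching the bead-bound labeled aptamer, with fluorescence dropping by more than 37 kMESF over the dose range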
# FAM quench CP2: quenches fluorescent RNA aptamer, GRK2 hit artifact. shares compounds with GRK2 inh. carboxyfluorescein RNA aptamer beads, flow cytometry quenching; active compounds read low. fluorescence response vs DMSO, % at 10 µM. 360 tested, under 10 active. AID 588494;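 active = response vs DMSO under 50%, meaning signal dropped by over half, treated as fluorescence quencher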;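 also: labelled aptamer on streptavidin beads without GRK2 as a quench counter-screen; 100% = bead fluorescence of DMSO wells and lower means quenching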
# FAM quench DR: quenchers of FAM-labeled RNA aptamer fluorescence, dose response, artefact control for GRK2 aptamer binding project, biochemical, powder set 1, flow cytometry; shares compounds with GRK2 inh; Bead-bound FAM RNA aptamer fluorescence quenching; active compounds read low; fluorescence ratio to DMSO, % at 11.1 µM; 35 tested, under 10 active; AID 588496, 2011;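 active = compounds that dim the fluorescent label, raw bead signal shifting by over 33 units between lowest and highest dose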
# * = called active by the depositor; / = no result shown. Shown are actives, neighbours in structure and some others; about 0.99% of the full set was active somewhere.
SMILES,Tn7 DDE FP,ABCB1 inh,Insulin prom up,ABCG2 inh,Tn6 DDE FP,GRK2 inh,GRK2 inh confirm,FAM quench CP1,others
Cc1ccccc1NC(=O)CCS(=O)(=O)c1ccc(Br)cc1,4,/,/,/,-3,41*,18,102,Aptamer quench 2=-6.9;FAM quench DR=97
O=C(O)c1cc(-c2ccc(/C=C3\NC(=O)N(c4ccc(Cl)cc4)C3=O)o2)ccc1Cl,-2,-2,-1.3,-8,1,50*,25,109,
CCc1cccc(NC(=O)C2CCCN(c3ncnc4c3nc3n4CCCCC3)C2)c1 (centres undefined),-6,/,/,/,5,0,4,102,
Cc1ccccc1NC(=O)CCS(=O)(=O)c1ccc(Br)s1,-2,/,/,/,-4,67*,38,100,Aptamer quench=12;FAM quench DR=95
COc1ccc(S(=O)(=O)NCC(c2ccc(F)cc2)N2CCN(C)CC2)cc1 (centres undefined),-1,/,/,/,-1,76*,46*,100,Aptamer quench=0.2
CC(=O)N(c1ccccc1)c1ccc([N+](=O)[O-])cc1[N+](=O)[O-],5,0,0.08,8,9,1,/,/,GRK2 confirm 2=-17;FAM quench CP2=100
O=C1NNC(c2ccccc2)=N/C1=C\c1ccccc1,-4,/,0.19,/,1,4,/,/,
CCc1ccc(N(CC)C(=O)c2cn(C)c(=O)c3ccccc23)cc1,2,/,/,/,2,29,0,102,
Cc1ccc(NC2=NC(C(=O)Nc3ccc(C)c(C)c3)CC(=O)N2)cc1 (centres undefined),-4,-1,0,-5,5,0,-3,102,
O=C(Cn1c(=O)c2cccn2c2cccnc21)NCCCN1CCN(c2ccc(Cl)cc2)CC1,-1,/,/,/,1,/,/,/,
CC(C)(C)OC(=O)N1CCC(c2c(C(=O)O)cnn2-c2ccc(Cl)cc2)CC1,-6,/,0.81,/,-1,1,/,/,
CCC(=O)NCCc1nc2cc(NC(=O)Nc3ccccc3)ccc2n1C,-4,/,/,/,4,6,-10,96,
O=C(CCS(=O)(=O)c1ccc(Br)cc1)NCc1ccc(F)cc1,-2,/,/,/,-1,87*,/,/,GRK2 confirm 2=54*;Aptamer quench 2=0.5;FAM quench CP2=102
COc1ccccc1CNS(=O)(=O)c1ccc2[nH]cc(C(=O)O)c(=O)c2c1,/,0,-0.41,1,/,59*,56*,91,Aptamer quench=-47
COc1ccc(-c2ccccc2C2=CC(=O)CC(C)(C)C2=O)cc1,4,/,/,/,2,/,/,/,
Cc1cccc(-c2cccc3c4c([nH]c23)[C@@H]2C[C@H](N(C)C(=O)c3cccc(Cl)c3)[C@H]([C@H](C)O)CN2CC4)c1,0,/,/,/,7,/,/,/,
CC(=O)c1c(C)[nH]c(C(=O)Nc2ccc(C)c(C)c2)c1C,-2,1,-0.65,20,-12,0,/,/,
NC1=NS(=O)(=O)Nc2ccccc21,1,/,/,/,0,/,/,/,
CCSc1nc2c(c(=O)[nH]c(=O)n2C)n1C/C=C(/C)Cl,4,0,0.38,1,1,2,/,/,
CCCCOC(=O)c1ccc(O)cc1,2,1,0.91,-1,1,0,/,/,
O=C(Cn1cc(COC(=O)c2c3ccccc3cc3ccccc23)nn1)c1ccc(O)cc1,-1,/,/,/,-8,/,/,/,
CCCCCOc1ccc(/C=N/NC(=O)c2nnn(-c3nonc3N)c2CN2CCCCCC2)cc1,-10,/,/,/,0,55*,2,105,
COc1ccccc1CNC(=O)C(=O)NCC1OCCN1S(=O)(=O)c1ccc2c(c1)OCCO2 (centres undefined),-2,1,-0.21,9,11,41*,-2,100,
O=C(Nc1cccnc1)C1CCCN(c2ncnc3c2nc2n3CCCCC2)C1 (centres undefined),2,/,/,/,-8,0,/,/,
O=C(COC(=O)c1c[nH]c2ccccc12)Nc1ccccc1,7,/,/,/,7,0,/,/,
SMILES,Tn7 DDE FP,ABCB1 inh,Insulin prom up,ABCG2 inh,Tn6 DDE FP,GRK2 inh,GRK2 inh confirm,FAM quench CP1,others
Cc1ccc(CNC(=O)CCS(=O)(=O)c2ccc(Br)cc2)cc1,1,0,-0.04,7,6,/,/,/,
CCOC(=O)C1(Cc2cccc(F)c2)CCN(CC(O)CO)CC1 (centres undefined),3,/,-0.42,/,-7,78*,-1,103,
CCOC(=O)c1cccc(NC(=O)CCS(=O)(=O)c2cccc3nsnc23)c1,1,1,1.1,5,2,3,/,/,
Cc1c(NC(=O)C(C)OC(=O)c2cccc(S(=O)(=O)N3CCOCC3)c2)c(=O)n(-c2ccccc2)n1C (centres undefined),9,/,-1.4,/,9,76*,2,99,
CCCC(=O)NCc1ccc2c(c1)cc(C)n2C,0,-3,0.63,-4,4,22,/,/,
CCN(CC)c1ccc(NC(=O)CCS(=O)(=O)c2ccc(Br)cc2)c(C)c1,-2,/,/,/,-3,83*,73*,91,Aptamer quench=55*;Aptamer quench 2=4.6;FAM quench DR=98
